The source of these data is publication PMC7880169 (Medicinal chemistry research : an international journal for …, 2020).

One may read the microsomal CLint as the capacity of the preparation to metabolise the compound, expressed as a volume cleared per time. Low values mean slow turnover, high ones rapid turnover. A word on the Ki: it is the dissociation constant of the complex between target and ligand, obtained from inhibition or displacement.

Where two headings read alike, the source gives them in different places. A value given as a limit tells only on which side of the number the result lay.

Series [1] concerns the target T1, σ1R (Cavia porcellus, UniProt Q60492). The settings on record: selectivity ratio; ref Yous et al. 2005; cited from earlier work.
The nature of series [2]: In vitro microsomal stability in RLMs. It is filed as in vitro ADME, rat. The settings on record: for microsomal CLint at 1 μM: rat, rat liver microsomes, pH 7.4. The essentials: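 Test compound at 1 μM (spiked from 200 μM stock) in 50 mM phosphate buffer pH 7.4 with 1 mg protein/mL rat liver microsomes and 3 mM MgCl2. Mixture pre-incubated 5 min at 37 ± 0.5 °C, then started with NADPH (1 mM final) and shaken for 30 min. Aliquots taken at 0, 5, 10, 15, 20 and 30 min, quenched in ice-cold acetonitrile with internal standard, filtered and analysed by LC-MS/MS. Controls: verapamil (positive) and no-NADPH mixture (negative).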
For orientation: Liver microsomes are vesicles of endoplasmic reticulum, rich in cytochrome P450 enzymes.

For another series, the target named is σ2R. Particulars: read-out: Ki (nM ± SEM) σ2R; ref Yous et al. 2005; cited from earlier work.
The target of series [3] is T1, σ1R. Description: σ1R radioligand binding with [3H]. The arrangement: species or system guinea pig. The settings on record: for Ki σ2R /Ki σ1R: selectivity ratio σ2R over σ1R. In a few lines: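 Membranes from frozen whole guinea pig brain. Each tube held 3 nmol/L [3H](+)-pentazocine (28 Ci/mmol) and 8.0 mg tissue.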
A short description of series [4]: Metabolic soft spot identification of 12 in RLMs. It is filed as in vitro ADME, rat. Particulars: RLMs with NADPH. In a few lines:
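Test compound at 10 μM in 50 mM phosphate buffer pH 7.4 with 1 mg protein/mL rat liver microsomes, pre-incubated 5 min at 37 ± 0.5 °C with shaking. Reaction started with NADPH (1 mM final). Samples taken at 0 min (control) and 10 min, mixed with an equal volume of ice-cold acetonitrile, vortexed 2 min and centrifuged at 10,000 g for 5 min. Supernatant analysed by LC-HRMS on a QToF.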

T1 sequence (Q60492 whole entry): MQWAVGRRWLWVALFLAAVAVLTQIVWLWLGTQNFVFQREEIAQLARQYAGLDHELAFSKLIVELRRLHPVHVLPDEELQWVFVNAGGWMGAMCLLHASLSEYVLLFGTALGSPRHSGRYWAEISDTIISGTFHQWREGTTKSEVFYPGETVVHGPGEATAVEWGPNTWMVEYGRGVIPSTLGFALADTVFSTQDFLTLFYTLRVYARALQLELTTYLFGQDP

`CCCc1ccc2c(c1)sc(=O)n2CCN1CCCCCC1` [SN56, 3-[2-(azepan-1-yl)ethyl]-6-propylbenzo[d]thiazol-2(3H)-one, reference compound]: the “Ki σ2R /Ki σ1R” value on σ1R [1] is listed as more than 1000. The “t1/2 (in vitro hepatic microsomal half-life)” value in series [2] (RLMs 1 mg protein/mL, 1 μM compound, NADPH, 37 °C) is 58.8 s. In series [2], the microsomal CLint at 1 μM was 710 µL/min/mg. Besides, at σ2R, the Ki is more than 1000 nM.
For `CCCc1ccc2c(c1)sc(=O)n2CCNC12CC3CC(CC(C3)C1)C2` [Compound 9, 3-{2-[(Adamantan-1-yl)amino]ethyl}−6-propylbenzo[d]thiazol-2(3H)-one], in series [2], the intrinsic clearance (microsomal CLint) at 1 μM was determined as 280 µL/min/mg. In addition, on σ1R [3], the Ki came out at 11.2 ± 0.68 nM and the “Ki σ2R /Ki σ1R” value is recorded as 6.2.
For `CCC(=O)c1ccc2c(c1)sc(=O)n2CCN(C)C12CC3CC(CC(C3)C1)C2` [Compound 11, 3-{2-[(Adamantan-1-yl)(methyl)amino]ethyl}−6-propionylbenzo[d]thiazol-2(3H)-one], in that order: 560 µL/min/mg, 12.9 ± 1.84 nM and 8.7.
Take `CCCc1ccc2c(c1)sc(=O)n2CCN(C)C12CC3CC(CC(C3)C1)C2` [Compound 12, 3-{2-[(Adamantan-1-yl)(methyl)amino]ethyl}−6-propylbenzo[d]thiazol-2(3H)-one]: in series [2], the intrinsic metabolic clearance (microsomal CLint) at 1 μM was found to be 370 µL/min/mg. Further, on σ1R [3], the affinity corresponds to a Ki of 7.2 ± 0.88 nM and the “Ki σ2R /Ki σ1R” value came to 61. In addition, the “remaining unmodified at the end of 10 min incubation” value in series [4] is “ca. 6%”.
For the compound `O=c1sc2ccccc2n1CCNC12CC3CC(CC(C3)C1)C2` [Compound 7, 3-{2-[(Adamantan-1-yl)amino]ethyl}benzo[d]thiazol-2(3H)-one], in series [2], the intrinsic metabolic clearance (microsomal CLint) at 1 μM came to 460 µL/min/mg. Moreover, at σ1R [3], the Ki came out at 131 ± 9.94 nM and the “Ki σ2R /Ki σ1R” value is given as 0.5.
Take `CCC(=O)c1ccc2c(c1)sc(=O)n2CCNC12CC3CC(CC(C3)C1)C2` [Compound 8, 3-{2-[(Adamantan-1-yl)amino]ethyl}−6-propionylbenzo[d]thiazol-2(3H)-one]: the intrinsic clearance (microsomal CLint) at 1 μM in series [2] stood at 160 µL/min/mg. At σ1R [3], the affinity corresponds to a Ki of 11.2 ± 1.26 nM and the “Ki σ2R /Ki σ1R” value is 6.3.
Taken in the same sequence, the figures for `CN(CCn1c(=O)sc2ccccc21)C12CC3CC(CC(C3)C1)C2` [Compound 10, 3-{2-[(Adamantan-1-yl)(methyl)amino]ethyl}benzo[d]thiazol-2(3H)-one] were 650 µL/min/mg, 12.9 ± 1.8 nM and 6.6.
